This is an account of results in ChEMBL document CHEMBL1649354, “Bioactivity-guided isolation of GABA(A) receptor modulating constituents from the rhizomes of Actaea racemosa” (J Nat Prod, 2010).

The term EC50 denotes the concentration at which the effect is half-maximal.

Molecules are shown by their SMILES.

Type in all cases: cell-based
Experiment [1] relates to Oocyte. The experiment can be described thus: Allosteric modulation of alpha1beta2gamma2S GABAA receptor expressed in Xenopus laevis oocytes assessed as stimulation of GABA-induced chloride current at 100 uM by electrophysiology. The procedure, abridged:
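Two-microelectrode voltage clamp; GABA at EC3-10 (eliciting 3–10% of maximal current, determined at the start of each experiment). Test material applied for 1 min equilibration before GABA, then co-applied. Stimulation calculated as (I(GABA+Comp)/IGABA) − 1 at 100 µM, reported as %. Mean ± SE, n = 4–7 oocytes, at least two oocyte batches; oocytes with currents >3 µA discarded.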

Experiment [2] has as its system Oocyte. Briefly: Allosteric modulation of alpha1beta2gamma2S GABAA receptor expressed in Xenopus laevis oocytes assessed as stimulation of GABA-induced chloride current at 300 uM by electrophysiology. The procedure, abridged:
(§1)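 Two-microelectrode voltage clamp of oocytes. GABA applied at EC3-10 (3-10% of maximal current), set at the start of each experiment. Compound pre-applied for 1 min before GABA. Enhancement taken as (I(GABA+Comp)/IGABA) - 1. Concentration-response data fitted to 1/[1 + (EC50/[Comp])nH]. Mean ± SE from ≥4 oocytes and ≥2 oocyte batches.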

Experiment [3] is described as follows: (§2) Allosteric modulation of alpha1beta2gamma2S GABAA receptor expressed in Xenopus laevis oocytes assessed as stimulation of GABA-induced chloride current by electrophysiology. The note with it: Oocyte. The procedure, abridged: as §1
Experiment [4] relates to Oocyte. Described as §2. The procedure, abridged: as §1

Take `C[C@@H]1C[C@@H]2O[C@@]3(O[C@@H]2C(C)(C)O)[C@H](O)[C@@]2(C)[C@@H]4CC[C@H]5C(C)(C)[C@@H](O)CC[C@@]56C[C@@]46CC[C@]2(C)[C@@H]13`: the Activity in the experiment with Oocyte [1] amounted to 104%.

For `CC(=O)O[C@@H]1C[C@@]23C[C@@]24CC[C@H](O)C(C)(C)[C@@H]4CC[C@H]3[C@]2(C)C[C@@H]3O[C@]4(C[C@@H](C)[C@@H]3[C@@]12C)O[C@H](O)[C@@]1(C)O[C@H]41`, the Activity in the experiment with Oocyte [1] turned out to be 126%.

Consider `C[C@@H]1C[C@@H]2O[C@@]3(O[C@@H]2C(C)(C)O)[C@H](O)[C@@]2(C)[C@@H]4CC[C@H]5C(C)(C)[C@@H](O[C@@H]6OC[C@@H](O)[C@H](O)[C@H]6O)CC[C@@]56C[C@@]46CC[C@]2(C)[C@@H]13`, for which the figures for the Activity in the experiment on Oocyte [1], with Oocyte [2] and in the experiment with Oocyte [4] were 189%, 256% and “Dose-dependent effect”, respectively. In addition, the concentration giving a half-maximal response (EC50) in experiment [3] was 28 µM.

In the case of `CC(=O)O[C@@H]1C[C@@]23C[C@@]24CC[C@H](O[C@@H]2OC[C@@H](O)[C@H](O)[C@H]2O)C(C)(C)[C@@H]4CC[C@H]3[C@]2(C)C[C@@H]3O[C@]4(C[C@@H](C)[C@@H]3[C@@]12C)O[C@H](O)[C@@]1(C)O[C@@H]41` [ACTEIN], the Activity with Oocyte [1] is 305%; in the experiment with Oocyte [2], 378%; in the experiment with Oocyte [4] it was “Dose-dependent effect”. Also, the concentration giving a half-maximal response (EC50) in experiment [3] was determined as 36 µM.

`CC(=O)O[C@H](C[C@@H](C)[C@H]1C(=O)[C@H](O)[C@@]2(C)[C@@H]3CC[C@H]4C(C)(C)[C@@H](O)CC[C@@]45C[C@@]35CC[C@]12C)[C@H]1OC1(C)C`: the Activity in the experiment on Oocyte [1] turned out to be 64%.

On to `CC(=O)OC(C)(C)[C@H]1O[C@@]23O[C@H]1C[C@@H](C)[C@@H]2[C@@]1(C)CC[C@@]24C[C@@]25CC[C@H](O[C@@H]2OC[C@H](O)[C@H](O)[C@H]2O)C(C)(C)[C@@H]5CC[C@H]4[C@]1(C)[C@H]3O`, for which the Activity in the experiment with Oocyte [1] is 271%; with Oocyte [2], 289%; in the experiment on Oocyte [4], “Dose-dependent effect”. Besides, in experiment [3], the EC50 amounted to 26 µM.

For the molecule `CC(=O)O[C@H](C[C@@H](C)[C@H]1C(=O)[C@H](O)[C@@]2(C)[C@@H]3CC[C@H]4C(C)(C)[C@@H](O[C@@H]5OC[C@@H](O)[C@H](O)[C@H]5O)CC[C@@]45C[C@@]35CC[C@]12C)[C@H]1OC1(C)C`, the Activity in the experiment with Oocyte [1] was 1690%; with Oocyte [2] it was 1950%; in the experiment with Oocyte [4] it was “Dose-dependent effect”. Also, in experiment [3], the concentration for a half-maximal effect (EC50) was 27 µM.
